For data set [1], the system named is Human immunodeficiency virus 1. As to the kind of experiment: Antiviral activity against Human immunodeficiency virus 1 3B infected in human MT4 cells assessed as inhibition of virus-induced cytopathogenicity after 4 days by MTT assay. Format: functional, organism-based. Conditions: MT4, 96 h. The essentials:
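MT-4 cells (1 × 10^4 per well) in RPMI with or without serial compound dilutions, acutely infected with HIV-1 at m.o.i. 0.01 (100 CCID50). After 4-day incubation at 37 °C, protection from virus-induced cytopathogenicity was read as cell viability by MTT. Compounds were made as 100 mM DMSO stocks and diluted in medium.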
In general terms: Damage to the host cells serves as the signal in cytopathic effect assays.

Data set [2] in a line: Cytotoxicity against human MT4 cells after 96 hrs by MTT assay. The data set is classed as cell-based. The procedure, abridged:
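Exponentially growing MT-4 cells seeded at 1 × 10^5 cells/ml in RPMI-1640 with 10 % FBS and penicillin/streptomycin. Incubated at 37 °C, 5 % CO2, with or without serial compound dilutions (100 mM DMSO stocks diluted in medium), run in parallel with the antiviral test. Viability by MTT after 96 h.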

Molecules are shown by their SMILES.

As for `O=c1[nH]c(=O)c2c(-c3ccccc3)c3c(c(-c4ccccc4)c12)c(=O)c1ccccc13`, the EC50 (commonly the concentration that produces a half-maximal response) in data set [1] was above 9 µM. Consider `O=c1c2ccccc2c2c(-c3ccccc3)c3c(=O)n(CCCCN4CCN(c5ccccc5)CC4)c(=O)c3c(-c3ccccc3)c12`, for which the CC50 (usually the concentration at which the toxic effect on the cells reaches its halfway point) at 96 h in data set [2] was above 100 µM. Moreover, the EC50 in data set [1] was above 100 µM. As to `O=c1c2ccccc2c2c(-c3ccccc3)c3c(=O)n(CCCCN4CCN(c5ccccn5)CC4)c(=O)c3c(-c3ccccc3)c12`, the CC50 at 96 h in data set [2] was above 100 µM. Also, in data set [1], the EC50 was above 100 µM. The molecule `O=c1c2ccccc2c2c(-c3ccccc3)c3c(=O)n(CCCCN4CCN(CCc5ccccc5C(F)(F)F)CC4)c(=O)c3c(-c3ccccc3)c12` yielded a CC50 at 96 h in data set [2] of 9 µM. For the same molecule, the EC50 in data set [1] is above 9 µM.

With `O=c1c2ccccc2c2c(-c3ccccc3)c3c(=O)n(CCCCN4CCN(c5ccccc5F)CC4)c(=O)c3c(-c3ccccc3)c12`, the CC50 at 96 h in data set [2] was above 100 µM. Further, the EC50 in data set [1] was above 100 µM. `O=c1c2ccccc2c2c(-c3ccccc3)c3c(=O)n(CCCCN4CCN(c5ccc(F)cc5)CC4)c(=O)c3c(-c3ccccc3)c12` gave a CC50 at 96 h in data set [2] above 100 µM. For the same molecule, the EC50 in data set [1] is above 100 µM. As to `O=c1c2ccccc2c2c(-c3ccccc3)c3c(=O)n(CCCCN4CCN(c5ccc(Cl)cc5)CC4)c(=O)c3c(-c3ccccc3)c12`, the CC50 at 96 h in data set [2] was above 100 µM. In data set [1], the EC50 is above 100 µM. In data set [2], `O=c1c2ccccc2c2c(-c3ccccc3)c3c(=O)n(CCCCN4CCN(c5ccccc5Cl)CC4)c(=O)c3c(-c3ccccc3)c12` displayed a CC50 at 96 h above 100 µM. Further, the EC50 in data set [1] was above 100 µM.
